According to ChEMBL document CHEMBL1139691, “Microwave-assisted synthesis of thieno[2,3-c]pyridine derivatives as a new series of allosteric enhancers at the adenosine A(1) receptor” (Bioorg Med Chem Lett, 2006):
The source made the active and inactive calls. No cut-off for these calls is given here.

Assays:
[1] = target: T1, Adenosine receptor A1 (Homo sapiens) (UniProt P30542); test: Activity at human recombinant adenosine A1 receptor expressed in CHO cells assessed as inhibition of forskolin-stimulated cAMP accumulation in presence of CPA at 1 uM relative to control; assay type: functional, cell-based; parameters: scale not given: the % may be the effect or the level left
T1 sequence (whole entry): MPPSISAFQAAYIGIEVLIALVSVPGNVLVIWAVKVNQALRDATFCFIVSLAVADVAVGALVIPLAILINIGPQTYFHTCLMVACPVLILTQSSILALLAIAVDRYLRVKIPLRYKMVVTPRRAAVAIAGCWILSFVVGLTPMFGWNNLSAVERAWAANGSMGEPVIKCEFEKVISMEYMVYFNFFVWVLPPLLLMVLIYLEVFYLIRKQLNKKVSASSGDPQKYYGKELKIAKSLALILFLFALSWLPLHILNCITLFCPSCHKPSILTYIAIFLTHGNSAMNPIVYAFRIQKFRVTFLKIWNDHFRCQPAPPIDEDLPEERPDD
Summary of the method: (§1)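 CHO cells stably expressing human A1 receptor (about 5 pmol/mg protein), grown 48–72 h in Ham's F12 with FBS and G-418. Cells were washed in HBSS for 6 min at 37 °C, then incubated 6 min at 37 °C in HBSS with adenosine deaminase (0.5 U/ml), 20 µM rolipram, 1 µM forskolin and 0.03 nM CPA, plus compound at 0.01–10 µM. Stopped with 50 mM HCl; cAMP read by acetylation radioimmunoassay. Quadruplicates; averaged over six experiments.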

[2] = target: T1, Adenosine receptor A1 (Homo sapiens); test: Activity at human recombinant adenosine A1 receptor expressed in CHO cells assessed as inhibition of forskolin-stimulated cAMP accumulation in presence of CPA at 10 uM relative to control; assay type: functional, cell-based; parameters: scale not given: the % may be the effect or the level left; summary of the method: as §1
[3] = target: T1, Adenosine receptor A1 (Homo sapiens); test: Displacement of [3H]DPCPX from human adenosine A1 receptor expressed in CHO cells at 10 uM; assay type: cell-based
Summary of the method: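 Competition for 1 nM [3H]DPCPX at CHO hA1 membranes (100 µg protein), 150 min at 25 °C, Tris-HCl pH 7.4. Nonspecific binding defined with 1 µM DPCPX. Compound tested at 10 µM; percent displacement reported, n = 3.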

[4] = target: Adenosine A2 receptor (Homo sapiens) (UniProt P29275+P29274); test: Displacement of [3H]ZM 241385 from human adenosine A2 receptor expressed in CHO cells at 10 uM; assay type: cell-based
Summary of the method: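 Competition for [3H]ZM 241385 at CHO hA2A membranes (100 µg protein), 60 min at 4 °C, Tris-HCl with MgCl2, pH 7.4. Nonspecific binding defined with 1 µM ZM241385. Compound tested at 10 µM; percent displacement reported, n = 3.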

[5] = target: T2, Adenosine receptor A3 (Homo sapiens) (UniProt P0DMS8); test: Displacement of [3H]MRE-3008F20 from human adenosine A3 receptor expressed in CHO cells at 10 uM; assay type: cell-based
T2 sequence (whole entry): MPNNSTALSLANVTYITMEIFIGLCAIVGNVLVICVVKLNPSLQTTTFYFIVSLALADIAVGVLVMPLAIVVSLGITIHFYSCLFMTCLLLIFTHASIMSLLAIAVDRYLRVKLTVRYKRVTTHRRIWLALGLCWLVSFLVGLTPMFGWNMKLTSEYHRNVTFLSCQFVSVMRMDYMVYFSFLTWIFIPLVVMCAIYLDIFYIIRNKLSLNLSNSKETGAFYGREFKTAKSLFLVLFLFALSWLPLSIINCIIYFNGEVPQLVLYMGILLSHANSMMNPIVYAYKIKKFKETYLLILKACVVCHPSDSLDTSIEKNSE
Summary of the method: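 Competition for [3H]MRE-3008F20 at CHO hA3 membranes (100 µg protein), 150 min at 4 °C, Tris-HCl with MgCl2 and 1 mM EDTA, pH 7.4. Compound tested at 10 µM; percent displacement reported, n = 3.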

[6] = target: T1, Adenosine receptor A1 (Homo sapiens); test: Activity at human recombinant adenosine A1 receptor expressed in CHO cells assessed as inhibition of forskolin-stimulated cAMP accumulation in presence of CPA at 0.01 uM relative to control; assay type: functional, cell-based; parameters: scale not given: the % may be the effect or the level left; summary of the method: as §1
[7] = target: T1, Adenosine receptor A1 (Homo sapiens); test: Activity at human recombinant adenosine A1 receptor expressed in CHO cells assessed as inhibition of forskolin-stimulated cAMP accumulation in presence of CPA at 0.1 uM relative to control; assay type: functional, cell-based; parameters: scale not given: the % may be the effect or the level left; summary of the method: as §1
[8] = target: T1, Adenosine receptor A1 (Homo sapiens); test: Activity at human recombinant adenosine A1 receptor expressed in CHO cells assessed as inhibition of forskolin-stimulated cAMP accumulation in the presence of CPA relative to control; assay type: functional, cell-based; parameters: scale not given: the % may be the effect or the level left; summary of the method: as §1
[9] = target: T1, Adenosine receptor A1 (Homo sapiens); test: Activity at human recombinant adenosine A1 receptor expressed in CHO cells assessed as inhibition of forskolin-stimulated cAMP accumulation in the presence of CPA at 10 uM; assay type: functional, cell-based; parameters: scale not given: the % may be the effect or the level left; summary of the method: as §1

| Structure (SMILES) | Activity [1] [%] | Activity [2] [%] | inhibition [3] [%] | inhibition [4] [%] | inhibition [5] [%] | Activity [6] [%] | Activity [7] [%] | Activity [8] [%] | Activity [9] |
| --- | --- | --- | --- | --- | --- | --- | --- | --- | --- |
| Nc1sc2cnccc2c1C(=O)c1cccs1 | 107 | 98 | 35 | 0 | 0 | 111 | 104 |  |  |
| Nc1sc2cnccc2c1C(=O)c1ccccc1 | 90 | 100 | 0 | 0 | 0 | 91 | 89 |  |  |
| Nc1sc2cnccc2c1C(=O)c1ccc(Cl)cc1 | 96 | 114 | 50 | 0 | 0 | 104 | 102 |  |  |
| Cc1sc(N)c(C(=O)c2cccc(C(F)(F)F)c2)c1C | 81 | 52 | 0 | 0 |  | 97 | 93 | 48 |  |
| Nc1sc2cnccc2c1C(=O)c1ccc(Cl)c(Cl)c1 | 103 | 105 | 0 | 0 | 0 | 113 | 108 |  |  |
| Nc1sc2cnccc2c1C(=O)c1cccc(C(F)(F)F)c1 | 82 | 63 | 0 | 0 | 0 | 101 | 95 |  | 37% |

Now from value to molecule:

| Activity [1] [%] | Activity [2] [%] | inhibition [3] [%] | inhibition [4] [%] | inhibition [5] [%] | Activity [6] [%] | Activity [7] [%] | Activity [8] [%] | Activity [9] | Structure (SMILES) |
| --- | --- | --- | --- | --- | --- | --- | --- | --- | --- |
| 107 | 121 | 45 | 0 | 0 | 102 | 107 |  |  | Cc1ccc(C(=O)c2c(N)sc3cnccc23)cc1 |
| 90 | 94 | 0 | 0 | 0 | 95 | 97 |  |  | COc1ccc(C(=O)c2c(N)sc3cnccc23)cc1 |
| 84 | 104 | 0 | 0 | 0 | 97 | 89 |  |  | Nc1sc2cnccc2c1C(=O)c1ccc(Br)cc1 |
| 97 | 111 | 0 | 0 | 0 | 103 | 98 |  |  | Nc1sc2cnccc2c1C(=O)c1ccccc1Cl |
| 107 | 66 | 0 | 0 | 0 | 113 | 112 |  | Active | Nc1sc2cnccc2c1C(=O)c1cccc2ccccc12 |
